Zone of inhibition data for 1 compound are collected here from ChEMBL document CHEMBL1667739, “Pitiprolamide, a proline-rich dolastatin 16 analogue from the marine cyanobacterium Lyngbya majuscula from Guam” (J Nat Prod, 2011).

What all share (type): functional
Conditions in all cases: ATCC 25177, 288 h, read-out: DIZ

Experiment [1] concerns Mycobacterium tuberculosis. As to the kind of experiment: Antimycobacterial activity against Mycobacterium tuberculosis ATCC 25177 at 10 ug after 12 days by disc diffusion assay. In short, it runs like this: (§1)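 Compound dissolved in EtOH and loaded onto sterile filter-paper discs. Dried discs were placed on an inoculated agar plate and incubated 12 days at 37 °C. The diameter of the inhibition zone was then measured.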

In experiment [2] the test system is Mycobacterium tuberculosis. As to the kind of experiment: Antimycobacterial activity against Mycobacterium tuberculosis ATCC 25177 at 5 ug after 12 days by disc diffusion assay. Summed up: as §1
Experiment [3] deals with Mycobacterium tuberculosis. Kind of experiment: Antimycobacterial activity against Mycobacterium tuberculosis ATCC 25177 at 1 ug after 12 days by disc diffusion assay. Summed up: as §1

Consider `CN[C@@H]1[C@H](O[C@H]2[C@H](O[C@H]3[C@H](O)[C@@H](O)[C@H](N=C(N)N)[C@@H](O)[C@@H]3N=C(N)N)O[C@@H](C)[C@]2(O)C=O)O[C@@H](CO)[C@H](O)[C@H]1O` [STREPTOMYCIN], for which the zone of inhibition at 10 µg/disc in experiment [1] came to 40 mm. Moreover, in experiment [2], the zone of inhibition at 5 µg/disc is 30 mm. Besides, in experiment [3], the zone of inhibition at 1 µg/disc is 0 mm.
